PAFAH2 inh: inhibitors of human PAFAH2 | recombinant PAFAH2, FP-rhodamine activity probe, fluorescence polarization | inhibition, % at 3.39 µM | actives 0.99% (n = 340,000) | AID 492956;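 active means inhibition above the mean over all tested compounds plus 3 SD, cut at about 30% in these data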;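 further: inhibitors block probe labeling of enzyme so polarization drops; 0% = enzyme with DMSO and 100% = wells lacking PAFAH2 protein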
GRIN3A LBD mod: modulates the human NR3A ligand-binding domain; NR3A LBD differential scanning fluorimetry, Tm shift; 0% = protein alone, 100% = glycine-bound protein; Tm shift relative to glycine control, % at 25 µM; actives 2.5% (n = 340,000);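 active means melting temperature shift of at least 10% of the positive control shift, at one fixed dose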
pPAFAH FP inh: pPAFAH (human) enzyme inhibition. Q13093. inhibition, % at 3.39 µM. actives 1.5% (n = 330,000). recombinant pPAFAH, FP-rhodamine probe fluorescence polarization;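 active means inhibition above the mean inhibition across the screen plus 3 SD, cut at about 25% in these data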;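 further: inhibitors block binding of the rhodamine activity-based probe so polarization drops; 0% = enzyme with DMSO and 100% = wells lacking pPAFAH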
Target sequence (Q13093 whole entry, looked up): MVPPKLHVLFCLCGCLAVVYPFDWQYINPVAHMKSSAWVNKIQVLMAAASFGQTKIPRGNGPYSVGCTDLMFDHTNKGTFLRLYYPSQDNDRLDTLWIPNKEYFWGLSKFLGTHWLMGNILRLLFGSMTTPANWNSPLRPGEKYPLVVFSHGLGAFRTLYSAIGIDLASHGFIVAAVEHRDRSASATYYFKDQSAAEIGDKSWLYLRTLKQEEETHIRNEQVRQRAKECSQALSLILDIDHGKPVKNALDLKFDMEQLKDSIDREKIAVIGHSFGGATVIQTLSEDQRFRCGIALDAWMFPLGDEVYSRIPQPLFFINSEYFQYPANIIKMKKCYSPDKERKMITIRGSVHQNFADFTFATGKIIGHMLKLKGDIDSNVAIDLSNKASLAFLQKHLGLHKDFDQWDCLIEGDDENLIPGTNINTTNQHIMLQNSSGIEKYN
PAFAH1B3 inh: blocks human PAF acetylhydrolase 1B catalytic subunit 3. actives 0.28% (n = 340,000). inhibition, % at 3.39 µM. recombinant PAFAH1B3, FP-rhodamine probe, fluorescence polarization. Q15102;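 active means inhibition above the screen-wide average of all tested compounds plus 3 SD, cut at about 25% in these data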;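 further: 0% = enzyme with DMSO only and 100% = wells lacking PAFAH1B3 protein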
Target sequence (Q15102 whole entry, looked up): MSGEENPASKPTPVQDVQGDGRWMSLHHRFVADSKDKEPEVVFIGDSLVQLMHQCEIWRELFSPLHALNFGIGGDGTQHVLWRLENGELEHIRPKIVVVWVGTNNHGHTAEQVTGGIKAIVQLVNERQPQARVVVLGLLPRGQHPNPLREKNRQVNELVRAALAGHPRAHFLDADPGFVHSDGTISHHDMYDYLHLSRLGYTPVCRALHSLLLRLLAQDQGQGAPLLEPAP
PAFAH1B2 inh: blocks human PAF acetylhydrolase 1b catalytic subunit 2; P68402; recombinant PAFAH1B2, FP-rhodamine activity probe, fluorescence polarization; inhibition, % at 3.39 µM; actives 1.2% (n = 340,000); AID 492953;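 active means inhibition above the mean of all tested compounds plus 3 SD, cut at about 24% in these data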;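 further: 0% = enzyme with DMSO and 100% = wells lacking PAFAH1B2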
UCH37 DUB inh: blocks the human deubiquitinase UCH37 | inhibition, % (test concentration not listed) | purified proteasome/UCH37, Ub-AMC cleavage fluorescence | actives 0.33% (n = 330,000) | Q9Y5K5;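 active means mean inhibition over replicate wells above about 20%, limit read from the data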;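 further: 0% = compound-free wells with enzyme and 100% = wells lacking proteasome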
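Material: human UCH37 enzyme supplied as purified proteasome complex / Amount: 0.15 nM proteasome as dispensed / Buffer or medium: pH 7.4 Tris-HCl (50 mM) with ovalbumin, ATP-MgCl2, DTT / Times: preincubation 30 min, reaction 25 min, room temperature / Technique: AMC fluorescence from Ub-AMC cleavage, excitation 355 nm, emission 460 nm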
* = called active by the depositor; · = no result shown. Shown are actives, neighbours in structure and some others; about 4.8% of the full set was active somewhere.

SMILES	PAFAH2 inh	GRIN3A LBD mod	pPAFAH FP inh	PAFAH1B3 inh	PAFAH1B2 inh	UCH37 DUB inh
COc1cccc(Nc2nc(N)nc(-c3oc4ccccc4c3C)n2)c1	-26	17*	-19	-15	-4	-9
COc1c(O)cc2oc(-c3ccc(O)cc3)cc(=O)c2c1O	5	8	8	4	6	2
CCOC(=O)C1CCN(C(=O)CCN2C(=O)C3C4C=CC(C4)C3C2=O)CC1 (stereo not given)	5	-1	29*	-3	-2	-1
Cc1ccc(S(=O)(=O)Nc2nc(C)c(C(=O)NNS(=O)(=O)c3cc(C)ccc3C)s2)cc1	13	-4	14	9	28*	2
CCOC(=O)c1sc(N2C(=O)C(O)=C(C(=O)c3ccc(C)o3)C2c2cccc([N+](=O)[O-])c2)nc1C (stereo not given)	47*	-2	13	11	3	-58
COc1ccc(C(=O)Nc2ccc3[nH]ncc3c2)cc1	-1	12*	3	1	7	0
O=C(NCc1ccncc1)C(=O)NN=Cc1ccccn1	·	·	·	·	·	1
CCCN1/C(=C2/SC(=S)N(CC)C2=O)C=Cc2ccccc21	4	-5	9	4	7	4
Cc1cccnc1Nc1nc(-c2ccc(O)cc2O)cs1	-1	25*	2	8	7	2
COc1ccccc1N(CC(=O)NCCSCc1ccc(C)cc1)S(=O)(=O)c1ccccc1	1	2	2	1	27*	2
CC(C)NC(=O)Nc1ccc2c(c1)C(=O)N([C@H](C)CO)C[C@H](C)[C@@H](CN(C)S(C)(=O)=O)O2	1	1	-5	7	14	5
Cc1ccc(C(=O)OCC(=O)Nc2nc(-c3ccccc3)cs2)cc1NC(=O)c1ccco1	-22	3	-15	-11	-3	0
Cn1nnnc1Sc1ncnc2scc(-c3ccc([N+](=O)[O-])cc3)c12	5	13*	8	4	4	2
O=C(Nc1ccc(Br)cc1)c1ccco1	6	-11	1	-6	1	1
O=C(/C=C/c1ccc(OC(F)F)cc1)Nc1cccc(S(=O)(=O)N2CCOCC2)c1	-22	20*	-2	-10	-4	2
O=C(NCC(c1ccco1)N1CCCCC1)c1ccc(S(=O)(=O)Nc2ccccc2)cc1 (stereo not given)	0	·	30*	2	1	4
O=[N+]([O-])c1cc(C=NO)ccc1SCc1ccccc1Cl	·	·	·	·	·	4
COc1ccccc1N1CCN(N=Cc2cc(OC)c(O)c(OC)c2)CC1	·	·	·	·	·	1
Cc1nnc(SCC(=O)N2CCCCCC2)n(N)c1=O	-2	0	-4	0	0	-3
Cc1ccc(Nc2nc(C)nc3c2oc2ccccc23)cc1	1	-3	4	-2	4	-69
O=C(NC1CCCCC1)c1sc(=S)n2c1[nH]c(=O)c1ccccc12	56*	1	32*	32*	42*	4
S=c1[nH]nc(-c2cccnc2)n1N=Cc1ccco1	·	·	·	·	·	2
COc1ccc(NC(=O)CC2C(=O)N(C)C(=S)N2Cc2ccc3c(c2)OCO3)cc1 (stereo not given)	-6	14*	5	-3	1	1
C=CCn1c(SCC(=O)c2ccc(Cl)s2)nc2ccccc2c1=O	5	-1	-1	9	4	1
CN(C)C(/C=C/Nc1ccc([N+](=O)[O-])cc1)=C(C#N)C#N	5	18*	6	2	2	6
SMILES	PAFAH2 inh	GRIN3A LBD mod	pPAFAH FP inh	PAFAH1B3 inh	PAFAH1B2 inh	UCH37 DUB inh
O=C(NC(=S)NNC(=O)c1ccccc1O)c1cccnc1	60*	0	16	26*	19	6
Cc1cc(O)c(CN(C)C)c2c1C(=O)/C(=C/c1ccco1)O2	3	4	14	18	2	-9
O=C(N/N=C/c1c[nH]c2ccccc12)c1cccc(Cl)c1	9	37*	5	-3	8	·
Cc1ccc(C=C2C(Cl)=C(Cl)C(Cl)=C2Cl)cc1	·	-2	41*	·	·	7
Cc1ccc(S(=O)(=O)NN=Cc2c(C)nn(-c3ccccc3)c2C)cc1	·	·	·	·	·	2
COc1ccccc1C=NNC(=O)c1c(-c2ccccc2)noc1C	·	·	·	·	·	4
CC(C)=CCc1c(-c2ccc(O)cc2O)oc2c3c(cc(O)c2c1=O)OC(C)(C)C=C3	·	27*	4	·	·	2
COc1ccc(C=NNC(=O)c2cnccn2)c(OC)c1OC	·	·	·	·	·	8
COc1ccc(CCNC(=O)c2sc3cc(C)ccc3c2Cl)cc1	1	12*	-5	-2	1	-1
C=CCOc1ccc(/C=C/C(C)=NO)cc1	·	·	·	·	·	2
Cc1cc(=O)[nH]c(NN=Cc2ccc(Cl)c([N+](=O)[O-])c2)n1	·	·	·	·	·	3
COc1cc(OC)cc(C(=O)OCC(=O)Nc2ccc(N3CCCCC3)cc2)c1	5	1	1	5	0	1
O=[N+]([O-])c1ccccc1NN=Cc1ccccc1F	·	·	·	·	·	7
NC(=O)NN=Cc1ccc(-c2cccc(C(F)(F)F)c2)o1	·	·	·	·	·	4
Cc1ccc(NC(=O)C2(c3ccc([N+](=O)[O-])cc3)CCCC2)cc1	10	-7	4	8	25*	1
Cc1nc(C)c(C(=O)OCC(=O)Nc2ccccc2)s1	95*	-4	26*	13	-1	-1
Cc1ccc(-c2nc3ccsc3c(=O)o2)cc1	66*	1	2	11	-1	2
CC(C)(C)CC(C)(C)c1ccc(O)c(Cc2ccc(Cl)cc2Cl)c1	-26	12*	·	1	8	·
O=C(CN1C(=O)NC2(CCCC2)C1=O)N1CCN(S(=O)(=O)c2ccccc2F)CC1	0	13*	-4	9	3	3
CC(C)(CO)NC(=O)C12CC3CC(CC(Br)(C3)C1)C2	1	2	-3	0	26*	1
NCC(=O)Nc1ccc(Br)cc1	-3	1	2	3	0	0
CC(CC(=O)NCc1ccco1)=NNC(=O)Cc1ccccc1	·	·	·	·	·	-4
O=C(Nc1nc(-c2cc3ccccc3oc2=O)cs1)c1ccc(Br)o1	-34	29*	-5	-43	-22	-61
COC(=O)N1C(=O)[C@](Cc2ccccc2)(c2ccccc2)N1C(=O)OC	-4	13*	1	9	-3	·
c1ccc(-c2nc(-c3ccco3)n3ccccc23)cc1	1	-1	25*	3	3	-109
SMILES	PAFAH2 inh	GRIN3A LBD mod	pPAFAH FP inh	PAFAH1B3 inh	PAFAH1B2 inh	UCH37 DUB inh
c1ccc2c(c1)CCN(c1nc(CN3CCOCC3)nc3sc4c(c13)CCCC4)C2	4	0	32*	4	3	-9
CCCc1c(C(=O)N/N=C/C(C)=C/c2ccccc2)nnn1-c1nonc1N	4	34*	0	11	0	·
Cc1ccc2cc(NC(=O)c3cccc(F)c3)ccc2n1	3	4	5	10	-3	2
CC(=NNC(=O)c1ccncc1)c1ccc(NC(=O)c2ccccc2)cc1	·	·	·	·	·	3
O=C(NN=Cc1ccc(OCC(=O)N2CCCC2)cc1)C(=O)NC1CC1	·	·	·	·	·	5
CCNc1sc(C(=O)c2cccs2)c(N)c1-c1nc2ccccc2s1	-4	21*	11	-5	0	0
Cc1cc(Nc2ccccc2)nn1C(=O)c1ccc(Br)cc1	-1	·	11	10	27*	0

Compound activity: PubChem BioAssay, several laboratories
